Compound activity: PubChem, Johns Hopkins Ion Channel Center
KCNQ1 act = human KCNQ1 channel potentiation or activation. P51787. CHO-K1 KCNQ1, thallium flux FluxOR fluorescence; stronger effect = higher value. B-score at 10 µM. 310,000 tested, 0.35% active;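 active = fluorescence ratio B-score, a plate-corrected score, at least three library SD, with initial intensity B-score within 5 SD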
Target sequence (P51787 whole entry, looked up): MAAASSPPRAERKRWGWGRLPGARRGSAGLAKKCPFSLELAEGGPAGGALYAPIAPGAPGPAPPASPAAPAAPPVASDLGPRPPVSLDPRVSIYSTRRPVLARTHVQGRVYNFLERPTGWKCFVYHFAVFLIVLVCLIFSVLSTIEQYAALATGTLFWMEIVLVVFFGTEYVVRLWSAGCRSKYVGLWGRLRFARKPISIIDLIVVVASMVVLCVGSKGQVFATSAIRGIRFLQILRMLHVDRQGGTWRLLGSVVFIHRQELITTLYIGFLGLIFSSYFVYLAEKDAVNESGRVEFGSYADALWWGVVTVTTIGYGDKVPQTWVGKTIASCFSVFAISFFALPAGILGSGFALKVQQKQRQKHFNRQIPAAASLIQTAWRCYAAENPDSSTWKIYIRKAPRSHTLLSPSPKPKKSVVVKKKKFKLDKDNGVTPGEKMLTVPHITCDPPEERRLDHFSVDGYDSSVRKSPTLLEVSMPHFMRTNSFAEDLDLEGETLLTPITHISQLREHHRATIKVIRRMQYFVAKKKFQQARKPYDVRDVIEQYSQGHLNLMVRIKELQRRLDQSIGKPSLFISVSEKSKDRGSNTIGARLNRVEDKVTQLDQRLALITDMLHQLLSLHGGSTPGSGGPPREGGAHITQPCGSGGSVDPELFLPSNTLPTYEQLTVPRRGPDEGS
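Assay system: stable KCNQ1 CHO-K1 line; medium: assay buffer, equal DMSO in all wells; timing: 90 min dye loading and 20 min compound exposure, both at room temperature; technique: kinetic FluxOR thallium fluorescence, 10-s 1-Hz baseline, 110-s post-stimulus read; read-out basis: B score of baseline-normalized fluorescence ratio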
hERG protect = hERG (human) protection from proarrhythmic block | Q12809 | CHO-hERG, FluxOR thallium flux, dofetilide IC70 present | activation (rescue from dofetilide block), less the hit threshold, % at 10 µM | 310,000 tested, 0.51% active;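 active = activation above the mean of controls blocked by dofetilide plus 5 SD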;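 also: thallium influx through hERG after potassium depolarization seen as dye fluorescence rise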
KCNK9 inh = blocks the human KCNK9 two-pore domain potassium channel; AID 488922; 310,000 tested, 1.2% active; HEK293 KCNK9, FluxOR thallium flux fluorescence; stronger effect = lower value; B-score at 10 µM;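 active = ratio B-score over 3 SD below the library mean, with starting fluorescence within 5 SD of its mean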;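 also: negative B-score means less thallium flux so channel inhibition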
KCNK3 inh = human KCNK3 channel inhibition, primary screen. CHO-KCNK3 thallium flux, FluxOR fluorescence; stronger effect = lower value. AID 602410. 340,000 tested, 0.84% active. O14649. B-score at 10 µM;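 active = B-score under library mean minus 4 SD, starting fluorescence ratio at most library mean plus 5 SD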;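 also: more negative B-score means stronger inhibition of thallium flux through KCNK3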
KCNQ1 inh = human KCNQ1 channel inhibition; CHO-K1 KCNQ1, FluxOR thallium flux fluorescence; stronger effect = higher value; P51787; AID 2642; 310,000 tested, 1.3% active; B-score at 10 µM;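 active = compounds whose thallium flux B-score, printed positive for inhibition, exceeds three library SD while starting fluorescence stays within three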;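 also: channel opened by potassium depolarization with thallium stimulus after 20 min compound exposure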
Kir21 block = Kir2.1 (mouse) channel inhibition; HEK293-Kir2.1, FluxOR thallium flux fluorescence; stronger effect = lower value; B-score at 10 µM; 310,000 tested, 0.85% active;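 active = fluorescence ratio B-score at or below minus 3 SD of library scores, with starting-brightness B-score within 2 SD, cut at about -4.2 in these data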;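 also: channel flux triggered by added potassium and thallium sulfate stimulus; B-score of peak minus minimum fluorescence over baseline after thallium stimulus; more negative B-score means stronger Kir2.1 block with less thallium influx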
An asterisk follows results filed as active; ! = a repeat was not active. The list is not random: actives were taken first. Their share in the collection is about 3.7%.

COc1ccc(CCNC(=O)COC(=O)CSc2ccc([N+](=O)[O-])cc2)cc1OC was read as KCNK3 inh inactive.
Screening CN(C)c1ccc(/C=C(\C#N)C(=O)NCc2ccco2)cc1 returned KCNQ1 act inactive, hERG protect -5.4, KCNK9 inh inactive, KCNQ1 inh inactive and Kir21 block -0.87.
`CC(C)CNS(=O)(=O)c1ccc(CCC(=O)NCCC2=CCCCC2)cc1` gave KCNQ1 act inactive, hERG protect -8.5, KCNK9 inh inactive, KCNK3 inh inactive, KCNQ1 inh inactive and Kir21 block 0.88.
Screening CCCCCn1c(=N)n(CC(O)COc2ccccc2OC)c2ccccc21 (centres undefined) returned KCNQ1 act inactive, hERG protect -26.0, KCNK9 inh inactive, KCNK3 inh inactive, KCNQ1 inh 7*! and Kir21 block -4.27*!.
For CC(C)c1nc2c(s1)CCc1onc(-c3cccc([N+](=O)[O-])c3)c1-2 the results were KCNQ1 act inactive, hERG protect -7.2, KCNK9 inh -6.66*, KCNK3 inh inactive, KCNQ1 inh inactive and Kir21 block -0.26.
Fc1ccccc1Cc1noc(CN2CCN(Cc3ccc4c(c3)OCO4)CC2)n1 was read as KCNQ1 act inactive, hERG protect -13.9, KCNK9 inh inactive, KCNK3 inh inactive, KCNQ1 inh inactive and Kir21 block 0.44.
`Cc1noc(C)c1CSc1ncnc2sc3c(c12)CCCCC3` gave KCNQ1 act 11*, hERG protect 35.1*, KCNK9 inh inactive, KCNK3 inh inactive, KCNQ1 inh inactive and Kir21 block -0.14.
Screening CC(C)c1ccc(OCC(O)CNC(C)c2ccccc2)cc1 (centres undefined) returned KCNQ1 act inactive, hERG protect -8.5, KCNK9 inh inactive, KCNK3 inh inactive, KCNQ1 inh inactive and Kir21 block -6.01*.
For CC(=O)Nc1ccc(SCC(=O)Nc2ccc(Cl)cn2)cc1 the results were KCNQ1 act inactive, hERG protect -2.1, KCNK9 inh inactive, KCNK3 inh inactive, KCNQ1 inh inactive and Kir21 block -0.35.
COc1ccc(Cc2nc3ccc(C(=O)N(C)CCCN4CCOCC4)cc3o2)cc1 was read as KCNQ1 act inactive, hERG protect -7.7, KCNK9 inh inactive, KCNK3 inh inactive, KCNQ1 inh inactive and Kir21 block -0.61.
O=C1C2C3CCC(C3NCc3ccccc3)C2C(=O)N1Cc1ccccc1 (centres undefined) was read as KCNQ1 act inactive, hERG protect -23.4, KCNK9 inh inactive, KCNK3 inh inactive, KCNQ1 inh 6* and Kir21 block -1.67.
`CCCc1cc(=O)[nH]c(SCC(=O)NCC2COc3ccccc3O2)n1` (centres undefined) gave KCNK3 inh inactive.
CSC(SC)=C(C#N)C(=O)c1ccccc1 was read as KCNQ1 act inactive, hERG protect -28.9, KCNK9 inh inactive, KCNK3 inh inactive, KCNQ1 inh 11* and Kir21 block -4.39*.
CC(C)(CSc1ccccn1)NS(=O)(=O)c1ccc(Cl)cc1 was read as KCNQ1 act inactive, hERG protect -9.6, KCNK9 inh inactive, KCNK3 inh inactive, KCNQ1 inh inactive and Kir21 block -5.09*.
For O=C(COC(=O)c1c(F)cccc1F)c1ccc[nH]1 the results were KCNQ1 act inactive, hERG protect -9.1, KCNK9 inh inactive, KCNQ1 inh inactive and Kir21 block -0.04.
For CCN(CC)S(=O)(=O)c1cc(C(=O)n2cccn2)c(Cl)cc1Cl the results were KCNQ1 act inactive, hERG protect 0.5, KCNK9 inh inactive, KCNK3 inh inactive, KCNQ1 inh inactive and Kir21 block -1.11.
Screening Cc1cc(C)c2ccc(C)[n+]([O-])c2c1O returned KCNQ1 act 8*, hERG protect -7.0, KCNK9 inh inactive, KCNK3 inh inactive, KCNQ1 inh inactive and Kir21 block 0.13.
CCOC(=O)c1c(CSc2ccccc2)n(C)c2cc(Br)c(OC)c(O)c12 was read as KCNQ1 act inactive, hERG protect 0.0, KCNK9 inh inactive, KCNK3 inh inactive, KCNQ1 inh 6* and Kir21 block -0.64.
Screening O=C(Nc1nc(-c2cc3ccccc3oc2=O)cs1)c1ccco1 returned KCNQ1 act inactive, hERG protect 0.0, KCNK9 inh inactive, KCNK3 inh inactive, KCNQ1 inh inactive and Kir21 block 2.53.
O=C(NCc1ccc(F)cc1)C(=O)Nc1nc(C23CC4CC(CC(C4)C2)C3)cs1 was read as KCNQ1 act inactive, hERG protect 4.9*, KCNK9 inh inactive, KCNK3 inh inactive, KCNQ1 inh inactive and Kir21 block -0.66.
O=C(CCc1ccc(O)c(O)c1)N/N=C/c1ccc2c(c1)OCO2 was read as KCNQ1 act inactive, hERG protect -15.5, KCNK9 inh inactive, KCNK3 inh inactive, KCNQ1 inh 6* and Kir21 block 0.46.
Cc1ccc(S(C)(=O)=O)cc1C(=O)N1CC(C(N)=O)Oc2ccccc21 (centres undefined) was read as KCNQ1 act inactive, hERG protect -2.8, KCNK9 inh inactive, KCNK3 inh inactive, KCNQ1 inh inactive and Kir21 block 1.28.
`COC(=O)c1cc(NC(=O)CN(c2ccc3c(c2)OCO3)S(C)(=O)=O)ccc1Cl` gave KCNQ1 act inactive, hERG protect -10.1, KCNK9 inh -7.42*, KCNK3 inh inactive, KCNQ1 inh inactive and Kir21 block 0.
O=C(O)c1ccc(Cl)cc1Nc1nc2cc(Cl)ccc2o1 was read as KCNQ1 act inactive, hERG protect 5.6*, KCNK9 inh inactive, KCNK3 inh inactive, KCNQ1 inh inactive and Kir21 block 0.75.
For CCN(Cc1ccccc1)C(=S)NC(=O)c1ccccc1Br the results were KCNQ1 act 43*, hERG protect 21.7*, KCNK9 inh inactive, KCNK3 inh inactive, KCNQ1 inh inactive and Kir21 block -0.37.
`Cc1ccc2c(c1)N(CC(=O)NCC1CCCO1)C(=O)C(C(C)C)O2` (centres undefined) gave KCNQ1 act inactive, hERG protect -6.2, KCNK9 inh inactive, KCNK3 inh inactive, KCNQ1 inh inactive and Kir21 block 1.7.
